Bioassay records as filed in PubChem BioAssay.
Shown are actives, neighbours in structure and some others; about 3.7% of the full set was active somewhere.
GPR7 antagonist: GPR7 receptor antagonists, primary screen, cell-based, fluorescence, single concentration | Neuropeptides B/W receptor type 1 (Homo sapiens), P48145 | GPR7-expressing cells, fluorescence antagonist assay | inhibition, % at 4.4 µM | 1.1% of 290,000 active; in the data active = inhibition above about 16%, passing the limit was not always enough;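 also: cells stimulated with the agonist NPW; 0% = agonist with vehicle and 100% = vehicle without agonist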
OX1R antag-1: OX1R (HCRTR1) antagonists, primary screen, fluorescence, CHO/OX1R cells, Fluo-8 calcium, orexin A | 0.43% of 330,000 active | Fluo-8 calcium fluorescence | inhibition, % at 5 µM | Orexin/Hypocretin receptor type 1 (Homo sapiens), O43613;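 active = inhibition above its plate's threshold, mean inhibition of all tested compounds on the plate plus 3 SD, cut at about 37% in these data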;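 also: 0% = orexin A challenge wells and 100% = SB-334867-A antagonist wells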
EP2 antag: human EP2 receptor antagonists, primary screen, TR-FRET cAMP, C6 glioma cells. C6 glioma cells expressing human EP2; cells stimulated with saturating PGE2. inhibition, % at 25 µM. 0.52% of 260,000 active. AID 1422, 2008;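 active = percent inhibition above 40 after rounding to a whole number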;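 also: rat C6 glioma host cells with rolipram phosphodiesterase inhibitor present; the protocol text gives 20 µM as final concentration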
Target sequence (P43116 whole entry, looked up): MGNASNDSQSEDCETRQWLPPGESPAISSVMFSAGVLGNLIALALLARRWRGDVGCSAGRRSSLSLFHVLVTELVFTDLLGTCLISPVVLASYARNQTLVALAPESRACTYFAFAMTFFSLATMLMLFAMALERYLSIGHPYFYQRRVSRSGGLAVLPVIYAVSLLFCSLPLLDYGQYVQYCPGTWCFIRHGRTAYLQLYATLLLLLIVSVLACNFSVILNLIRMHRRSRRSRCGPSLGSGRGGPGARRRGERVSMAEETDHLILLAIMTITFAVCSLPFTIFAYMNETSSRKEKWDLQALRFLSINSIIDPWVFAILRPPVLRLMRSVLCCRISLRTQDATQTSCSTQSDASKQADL
CHO parental Ca: ATP-evoked calcium signal inhibitors, parental CHO, primary screen, counter-screen for OX1R antagonist project, cell-based, fluorescence, Fluo-8 calcium dye | parental CHO-K1, ATP-induced calcium, Fluo-8 fluorescence | inhibition, % at 5.6 µM | 0.63% of 330,000 active | AID 463079, 2010;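 active = inhibition above that plate's mean sample inhibition plus 3 SD, cut at about 26% in these data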;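 also: 0% = ATP-challenged DMSO wells and 100% = DMSO wells without ATP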
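Material: Parental CHO cells | Reagent: ATP | Compound dosing: Single nominal dose of 5.6 µM per compound | Detection: Intracellular calcium via Fluo-8 no-wash fluorescent dye | Read-out: % inhibition of ATP-induced calcium mobilization | Benchmarks: Low control ATP plus DMSO, high control DMSO only | Replicates: Singlicate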
OX1R antag-2: antagonists of human orexin 1 receptor (OX1R). inhibition, % at 6.6 µM. Orexin/Hypocretin receptor type 1 (Homo sapiens), O43613. AID 485270, 2010. 1.8% of 330,000 active. OX1R-expressing cells, FRET antagonist read-out; in the data active = inhibition mostly above about 38%, no sharp cut-off; inactive = mostly below about 40%;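 also: 0% = agonist challenge alone and 100% = reference antagonist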
EP2 mod: EP2 receptor modulators, cAMP readout, primary screen, cell-based, HTRF cAMP, PGE2 stimulation; EP2-expressing cells, cAMP HTRF FRET, PGE2 co-stimulation; induction, % at 25 µM; 0.83% of 260,000 active; Prostaglandin E2 receptor EP2 subtype (Homo sapiens), P43116;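 active = compounds whose cAMP rise, as percent of the full-agonist control response, exceeds 60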;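 also: rat C6 glioma line stably carrying human EP2 under a CMV promoter; the protocol text gives 20 µM as final concentration; 100% = response of wells given 1 µM PGE2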
Active calls of the source: *; . = not tested or not shown.

SMILES	GPR7 antagonist	OX1R antag-1	EP2 antag	CHO parental Ca	OX1R antag-2	EP2 mod
O=C(Nc1cccc2ccccc12)N1CCCN(c2c(Cl)cncc2Cl)CC1	-6	-19	41*	-16	16	-61
O=C(Nc1ncc(Cc2ccc(SC(F)F)cc2)s1)c1ccc(OC(F)F)cc1	8	61*	15	23	29	-53
Cc1cccc(Cn2c(N3CCN(CCO)CC3)nc3c2c(=O)[nH]c(=O)n3C)c1	-8	-12	.	-2	-4	.
N#C/C(=C\c1ccc(N2CCOCC2)o1)C(=O)Nc1ccc(O)cc1	7	12	6	11	61*	-31
CCCn1c(=N)c(C(=O)NC2CCCC2)cc2c(=O)n3cccc(C)c3nc21	-1	-20	13	-19	81*	-17
COc1cc(C2Nc3ccc4ncccc4c3C3=C2C(=O)CCC3)cc(OC)c1O (centres undefined)	-1	-14	10	-9	68*	17
COc1ccc(CNn2c(-c3cccs3)nc3ccccc3c2=O)cc1OC	-10	-27	9	-14	32	23
Cc1ccc2c(c1)N(Cc1ccc3c(c1)OCO3)C(=O)C(C)O2 (centres undefined)	-4	-34	2	-14	10	59
C/C(=N\OCc1nc2ccccc2c(=O)n1/N=C/c1cc(C)cc([N+](=O)[O-])c1O)c1ccccc1	8	-18	13	-14	47*	-18
O=C(O)c1cn(Cc2ccccc2)c2ccc(Cl)cc2c1=O	.	-13	.	-8	26	.
O=c1oc(Nc2cccc(F)c2)nc2ccccc12	-3	-5	8	4	22	-29
COC(=O)c1nnn(-c2ccccc2)c1N	-6	-13	5	-2	17	-4
Cc1ccc(NS(=O)(=O)c2ccc(C3CCCCC3)cc2)cc1	-11	56*	3	42*	11	8
O=[N+]([O-])c1cc(Br)c(O)c(C=Nc2ccc(N3CCOCC3)cc2)c1	-10	-14	4	-16	66*	29
Cc1cc(C)c(S(=O)(=O)Nc2cc(SCC(=O)O)c(O)c3ccccc23)cc1C	-11	-15	5	-17	58*	-4
CCn1c(SCC(=O)Nc2nc3ccc(C)cc3s2)nc2c(c1=O)SC(C)C2 (centres undefined)	-10	59*	28	45*	81*	-27
CC(=O)Nc1ccc2c(c1)nc(C)n2Cc1ccccc1	-6	-11	.	-1	6	.
Cc1ccc(-n2c(-c3ccc(Cl)cc3)n[nH]c2=S)c(C)c1	-13	-14	.	-13	16	.
COc1ccc(-c2cc(C(F)(F)F)n3nc(C(=O)N4CCCCC4)cc3n2)cc1OC	7	-37	20	-18	27	4
CCc1nc2sc3c(c2c2nnc(SCC(=O)NCc4ccc5c(c4)OCO5)n12)CCC(C)C3 (centres undefined)	.	.	14	.	.	80*
CCc1cccc(OCCCn2ccnc2)c1	-2	-4	5	-10	33	20
CN1C(=O)/C(=C2\SC(=S)N(CCCCCC(=O)O)C2=O)c2ccccc21	-12	1	5	0	11	75*
CCc1nnc(NS(=O)(=O)c2ccc(NS(=O)(=O)c3ccc(NC(C)=O)cc3)cc2)s1	-6	.	12	.	.	5
O=C(c1ccco1)n1nc(-c2ccco2)nc1SCc1ccccc1	-13	-10	4	9	8	-3
O=C(c1ccc(-c2ccc([N+](=O)[O-])cc2Cl)o1)N1CCOCC1	20*	-15	3	-20	31	-32
C(=N\Nc1nc(-c2cccnc2)nc2ccccc12)/c1ccccc1	-19	-15	13	-6	7	-2
